Source: ChEMBL document CHEMBL5661966, “Aurora B couples chromosome alignment with anaphase by targeting BubR1, Mad2, and Cenp-E to kinetochores” (J Cell Biol, 2003)
Blank lines part the entries; values can stand above or below the compound they belong to. Activity calls are given as the source filed them. No cut-off for these calls is given here.

Experiments:
[1] = Inhibition of reassociation of kinetochore with BubR1 in human DLD-1 cells assessed as inter-kinetochore distance measured for 40 mins (reference value: 0.89+/-0.20 uM); format: functional
[2] = Inhibition of reassociation of kinetochore with BubR1 in human DLD-1 cells assessed as BubR1/ACA fluorescence ratio measured for 40 mins (reference value: 2.23+/-1.21); format: functional
HeLa [3] = experiment: Induction of cell cycle arrest in human HeLa cells assessed as mitotic index measured after 6 hrs relative to control; format: functional
HeLa [4] = experiment: Effect on nocodazole pretreated human HeLa cells assessed as compromising of microtubule polymerization induced spindle check point function; format: functional, cell-based
[5] = biological target: Mitotic checkpoint serine/threonine-protein kinase BUB1 beta (Homo sapiens) (UniProt O60566); experiment: Inhibition of BubR1 phosphorylation in mitotic human HeLa cells released from G1/S blocks by immunoblotting analysis; format: cell-based
Mitotic checkpoint serine/threonine-protein kinase BUB1 beta (Homo sapiens), sequence (O60566 whole entry): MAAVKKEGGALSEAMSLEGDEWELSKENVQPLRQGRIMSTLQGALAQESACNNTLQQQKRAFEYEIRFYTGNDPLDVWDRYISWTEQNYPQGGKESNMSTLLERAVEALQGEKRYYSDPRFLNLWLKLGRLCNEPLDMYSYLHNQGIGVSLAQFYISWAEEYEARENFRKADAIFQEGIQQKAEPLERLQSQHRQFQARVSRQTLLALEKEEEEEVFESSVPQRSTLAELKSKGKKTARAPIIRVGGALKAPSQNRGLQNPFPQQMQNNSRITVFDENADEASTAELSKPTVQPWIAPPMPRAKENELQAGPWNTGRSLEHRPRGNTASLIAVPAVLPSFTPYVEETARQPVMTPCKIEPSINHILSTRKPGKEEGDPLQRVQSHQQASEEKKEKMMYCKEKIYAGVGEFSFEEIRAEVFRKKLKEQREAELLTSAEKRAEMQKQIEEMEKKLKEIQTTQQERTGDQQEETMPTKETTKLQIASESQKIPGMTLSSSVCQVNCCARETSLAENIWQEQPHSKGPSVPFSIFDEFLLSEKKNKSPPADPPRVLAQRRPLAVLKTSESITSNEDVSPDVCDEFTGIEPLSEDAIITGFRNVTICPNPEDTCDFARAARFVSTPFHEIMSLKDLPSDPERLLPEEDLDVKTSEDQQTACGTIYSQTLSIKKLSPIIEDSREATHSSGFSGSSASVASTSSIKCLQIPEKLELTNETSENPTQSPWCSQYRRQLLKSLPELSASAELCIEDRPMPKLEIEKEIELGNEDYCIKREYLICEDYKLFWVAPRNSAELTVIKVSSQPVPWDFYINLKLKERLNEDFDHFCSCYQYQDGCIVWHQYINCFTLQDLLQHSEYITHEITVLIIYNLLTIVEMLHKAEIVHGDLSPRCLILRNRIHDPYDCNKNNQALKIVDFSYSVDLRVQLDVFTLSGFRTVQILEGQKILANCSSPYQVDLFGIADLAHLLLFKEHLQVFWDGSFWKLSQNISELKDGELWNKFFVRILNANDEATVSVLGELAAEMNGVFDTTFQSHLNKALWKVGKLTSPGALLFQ

DLD-1 [6] = experiment: Effect on human DLD-1 cells assessed as reduction in kinetochore bound CenP-E measured after 1 hr by immunofluorescence imaging analysis; format: functional, cell-based
DLD-1 [7] = experiment: Inhibition of sister chromatid separation in human DLD-1 cells; format: functional, cell-based
DLD-1 [8] = experiment: Effect on human DLD-1 cells assessed as reduction in kinetochore bound Mad2 measured after 1 hr by immunofluorescence imaging analysis; format: functional, cell-based
DLD-1 [9] = experiment: Effect on human DLD-1 cells assessed as localization of survivin to centromere measured after 1 hr by immunofluorescence imaging analysis; format: functional, cell-based
DLD-1 (Homo sapiens) = experiment: Effect on paclitaxel pretreated human DLD-1 cells assessed as compromising of microtubule polymerization induced spindle check point function
DLD-1 [10] = experiment: Effect on human DLD-1 cells assessed as reduction in fluorescence intensity of kinetochore bound BubR1/ACA ratio in presence of nocodazole measured by immunofluorescence imaging analysis relative to control; format: functional; set-up: scale not given: the % may be the effect or the level left
HeLa [11] = experiment: Induction of cell cycle arrest in 12 hrs nocodazole block pretreated human HeLa cells assessed as mitotic stage exit in presence of nocodazole measured after 4 hrs; format: functional, cell-based
Method in brief: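 HeLa cells were held in a nocodazole block for 2 or 12 h, and mitotic cells were harvested. They were replated in nocodazole alone or nocodazole plus test drug. Mitotic index was scored by MPM-2 reactivity after 4 h.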

HeLa [12] = experiment: Induction of mitosis in human HeLa cells assessed as cyclin B1 level at 18 hrs by flow cytometric analysis; format: functional, cell-based
DLD-1 [13] = experiment: Inhibition of chromosome alignment in human DLD-1 cells assessed as reduction of metaphase and anaphase spindle proportion for 1 hr; format: functional, cell-based
DLD-1 [14] = experiment: Induction of cell cycle arrest in human DLD-1 cells assessed as accumulation of cells at mitotic stage upto 6 hrs by SEM analysis; format: functional, cell-based
[15] = biological target: Mitotic checkpoint serine/threonine-protein kinase BUB1 beta (Homo sapiens) (UniProt O60566); experiment: Inhibition of BubR1 phosphorylation in mitotic human HeLa cells released from G1/S blocks in presence of nocodazole by immunoblotting analysis; format: cell-based
A549 = experiment: Induction of endoreduplication in human A549 cells measured after 48 hrs; format: functional, cell-based
DLD-1 [16] = experiment: Effect on human DLD-1 cells assessed as reduction in kinetochore bound BubR1 measured after 1 hr by immunofluorescence imaging analysis; format: functional, cell-based
HeLa [17] = experiment: Induction of mitosis in human HeLa cells assessed as peaked mitotic index at 10 hrs by flow cytometric analysis; format: functional, cell-based
DLD-1 [18] = experiment: Inhibition of chromosome alignment in human DLD-1 cells assessed as abnormal chromosome appearance upto 6 hrs; format: functional, cell-based
DLD-1 [19] = experiment: Effect on human DLD-1 cells assessed as localization of Aurora B to centromere measured after 1 hr by immunofluorescence imaging analysis; format: functional, cell-based
[20] = biological target: Mitotic checkpoint serine/threonine-protein kinase BUB1 beta (Homo sapiens) (UniProt O60566); experiment: Inhibition of BubR1 immunoprecipitate phosphorylation in mitotic human HeLa cells released from G1/S blocks; format: cell-based
HeLa [21] = experiment: Induction of cell cycle arrest in human HeLa cells assessed as increase in cyclin B1 level measured after 1 hr by immunoblot analysis; format: functional, cell-based
Method in brief: (§1)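 Mitotic HeLa cells were collected by selective detachment after a 12-h nocodazole block, washed free of nocodazole, and replated in the drug combinations. Cells were harvested at set times. Mitotic index was scored by MPM-2 reactivity, cyclin B1 was measured by immunoblot, and DNA content was read as histograms.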

hTERT-HME1 = experiment: Induction of endoreduplication in human HME cells measured after 48 hrs; format: functional, cell-based
HeLa [22] = experiment: Induction of cell cycle arrest in human HeLa cells assessed as accumulation of cells at mitotic stage measured after 2 hrs; format: functional, cell-based; method in brief: as §1
HeLa [23] = experiment: Induction of cell cycle arrest in human HeLa cells assessed as increase in cyclin B1 level measured after 2 hrs by immunoblot analysis; format: functional, cell-based; method in brief: as §1

SMILES: CC(=O)O[C@H]1C(=O)[C@@]2(C)[C@H]([C@H](OC(=O)c3ccccc3)[C@]3(O)C[C@H](OC(=O)[C@H](O)[C@@H](NC(=O)c4ccccc4)c4ccccc4)C(C)=C1C3(C)C)[C@]1(OC(C)=O)CO[C@@H]1C[C@@H]2O [PACLITAXEL]
inter-kinetochore distance [1]: 0.58 µm
Activity [2]: 3.86
Activity (HeLa [3]): ~25%

inhibition [5]: Active
inhibition [15]: Active
inhibition [20]: inactive
SMILES: COc1cc2c(Nc3ccc(NC(=O)c4ccccc4)cc3)ncnc2cc1OCCCN1CCOCC1
Activity (HeLa [4]): Active
Activity (DLD-1 [6]): Active
inhibition (DLD-1 [7]): inactive
Activity (DLD-1 [8]): Active
Activity (DLD-1 [9]): Active
Activity (DLD-1 (Homo sapiens)): Active
Activity (DLD-1 [10]): 0%
Activity (HeLa [11]): Active
Activity (HeLa [12]): Active
inhibition (DLD-1 [13]): Active
Activity (DLD-1 [14]): Active
Activity (A549): Active
Activity (DLD-1 [16]): Active
Activity (HeLa [17]): Active
inhibition (DLD-1 [18]): Active
Activity (DLD-1 [19]): Active
Activity (HeLa [21]): Active
Activity (hTERT-HME1): Active

SMILES: COC(=O)Nc1nc2cc(C(=O)c3cccs3)ccc2[nH]1 [NOCODAZOLE]
Activity (HeLa [22]): Active
Activity (HeLa [23]): Active
Activity (HeLa [12]): Active
Activity (DLD-1 [14]): Active
Activity (HeLa [3]): ~25%
